The values that follow come from ChEMBL document CHEMBL4513216, “Probing the Open Global Health Chemical Diversity Library for Multistage-Active Starting Points for Next-Generation Antimalarials” (ACS Infect Dis, 2020).

The structures appear in SMILES notation.

A short description of the data set: Toxicity liver stage against HepG2, at 10uM. The arrangement: test concentration 10 uM, cell line HepG2-A16-CD81EGFP. The note with it: human, HepG2-A16-CD81EGFP cells; read-out: INHIBITION
The format is cell-based. In a few lines: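 Uninfected HepG2-A16-CD81EGFP cells, 3 × 10^3 per well, 1536-well, plated on prespotted compound at 10 μM final, parasite-free screening media added to match infected plates; puromycin 10 μM positive, DMSO 0.5% negative; run in parallel with 48 h PbLuc assay at 37 °C, 5% CO2; viability by CellTiter-Glo luminescence, normalized to controls.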
As for `COc1ccc(CCCN(C)C(=O)c2cc(C(C)=O)c[nH]2)cc1OC`, the cytotoxicity at 10 µM came out at 2.24%.

For the compound `O=C(NCC1CCOCC1)c1cc(-c2ccc3c(c2)CCO3)n[nH]1`, the cytotoxicity at 10 µM came out at 2.63%. On to `COCCN(C)C(=O)c1nc2c(s1)CCCN2C`, for which the cytotoxicity at 10 µM was -143%. Consider `COCCN(C)C(=O)c1nc2c(s1)CCCN2c1ncccn1`, for which the cytotoxicity at 10 µM was -131%.

In the case of `CCS(=O)(=O)N1CC[C@@H]2[C@H](COCC3CC3)CN(C)C(=O)[C@@H]2CC1`, the cytotoxicity at 10 µM is -4.79%.

Turning to `CS(=O)(=O)N1CCc2sc(C(=O)NCCc3ccccn3)cc21`, the cytotoxicity at 10 µM was -0.464%. For `O=C(Cc1ccsc1)NCC1OCCc2cn(CC3CC3)nc21` (stereo not drawn) the value was 9.77%; for `CCn1nccc1CNc1nc(N)nc2c1nc(C)n2C`, -8.13%; for `Cc1nc(=O)c2ccccc2n1C1=CCN(CC(=O)N2CCCC2)CC1`, -7.45%. For `Cn1cc(CNC(=O)Nc2ccc(S(=O)(=O)C(F)F)cc2)cn1` the value was -5.09%; for `CN(CCCOc1ccccc1)S(=O)(=O)N1CCOCC1`, 4.38%. Regarding `CC(SCCC(=O)NC(N)=O)c1c(F)cccc1F` (stereo not drawn), the cytotoxicity at 10 µM was 6.93%. For `CC(C)(C)CC(NC(=O)N1CCS(=O)(=O)CC1)C(F)(F)F` (stereo not drawn) the value was 0.106%.

On to `O=C(NCCOc1ccc(F)cc1)C1CCCN(C(=O)C2CC2)C1` (stereo not drawn), for which the cytotoxicity at 10 µM was determined as 0.856%.

As for `CC(c1nc(C2CC2)no1)N1CCN(CCc2ccncc2)CC1` (stereo not drawn), the cytotoxicity at 10 µM was -5.65%. For `CCOc1ccc(Cl)cc1CCNC(=O)Cn1ccccc1=O` the value was 8%; for `COc1cccc(CCC(=O)Nc2ccn(C)n2)c1OC`, -2.14%; for `Cc1cc(S(=O)(=O)N2CC[C@@H](O)C2)c(Cl)cc1F`, -8.59%.

As for `Cc1cccc(C(=O)NCC2CCS(=O)(=O)C2)n1` (stereo not drawn), the cytotoxicity at 10 µM was -6.21%.

With `CC(C)c1nc(C2CCCN(C(=O)CS(=O)(=O)C(C)C)C2)no1` (stereo not drawn), the cytotoxicity at 10 µM came to 8.75%. Turning to `Cc1nc(NC(=O)C(C)N2CCN(c3ncccn3)CC2)sc1C` (stereo not drawn), the cytotoxicity at 10 µM worked out at 4.79%. On to `CN(Cc1ccncc1)Cc1nccn1Cc1ccccc1`, for which the cytotoxicity at 10 µM stood at 12.5%. On to `CCc1cccc(NC(=O)NC2CCc3nc(C)nn3C2)c1` (stereo not drawn), for which the cytotoxicity at 10 µM is -12.5%. As to `CN1CC(C(=O)NC(C)(C)CNC(=O)OC(C)(C)C)CC1=O` (stereo not drawn), the cytotoxicity at 10 µM is -3.88%. Turning to `O=C(NC1CCS(=O)(=O)C1)c1ccc(-c2ccc(F)cc2)s1` (stereo not drawn), the cytotoxicity at 10 µM was -2.32%. `O=C(NC1CC1)C1CCCN1c1ncnc2ccsc12` (stereo not drawn): the cytotoxicity at 10 µM is -5.2%. Consider `O=C(NCCNc1ccc(Br)cn1)c1ccc(O)cc1`, for which the cytotoxicity at 10 µM is 0.612%. As to `CC(=O)NC(c1cc(F)ccc1F)C1CC1` (stereo not drawn), the cytotoxicity at 10 µM was -1.99%. The figure for `Cn1ccnc1-c1noc(NCc2ccccc2)n1` is -3.49%; for `NC(=O)CCSc1n[nH]c(-c2ccc3c(c2)CCC3)n1` it is -0.302%; for `CC1(c2ccc(Br)cc2)CC(=O)N(CCC(N)=O)C1=O` (stereo not drawn) it is -3.74%. Regarding `CCN(CCNC(=O)C1CCN(C(C)=O)CC1)c1ccccc1C`, the cytotoxicity at 10 µM was -6.19%.

Consider `CCc1noc(CS(=O)(=O)c2cccc(OC)c2)n1`, for which the cytotoxicity at 10 µM worked out at 6.7%. Turning to `CN(C)c1ccc(NC(=O)N2CCCCC2c2ncc[nH]2)cn1` (stereo not drawn), the cytotoxicity at 10 µM is -1.78%. As to `O=C(CCc1ccco1)Nc1ncn(CC(=O)N2CCCCCC2)n1`, the cytotoxicity at 10 µM was -2.29%.

Turning to `c1csc(-c2noc(CC3CCCO3)n2)c1` (stereo not drawn), the cytotoxicity at 10 µM was -3.37%. Turning to `CCCS(=O)(=O)CC(=O)Nc1cc(CC(C)(C)C)n[nH]1`, the cytotoxicity at 10 µM worked out at 2.43%. Regarding `COc1cccc(CN(C)C(=O)CSc2ccc3c(c2)OCCO3)c1`, the cytotoxicity at 10 µM was -7.97%. As to `Cc1ccc(OCC(=O)NCc2ccccc2F)nc1`, the cytotoxicity at 10 µM is -12%. On to `CC[C@H](C)Nc1nccc(-c2cnc3sccn3c2=O)n1`, for which the cytotoxicity at 10 µM is -8.72%. `O=C(Nc1nc(-c2ccccc2)ns1)N1CCC(F)CC1`: the cytotoxicity at 10 µM is -137%.

In the case of `Cc1ccc2c(c1)CN(CC(=O)NCCc1ccc(F)cc1)CC(C)O2` (stereo not drawn), the cytotoxicity at 10 µM came out at 1.54%. Consider `Cc1ccc2c(c1)c(CNC(=O)C1CCN(C(=O)C3CC3)CC1)nn2C`, for which the cytotoxicity at 10 µM is -0.687%. The figure for `CCCn1ncc(C(=O)N2CCN(C(=O)c3ccc[nH]3)CC2)c1C` is -151%; for `CCn1nc(C)c(C(C)Nc2cc(C3CCNCC3)nc(C)n2)c1C` (stereo not drawn) it is 2.38%. Turning to `CCc1cc(CN(C)C(=O)c2cnn[nH]2)on1`, the cytotoxicity at 10 µM stood at 7.48%. The figure for `COc1ccnc(CNc2cc(C3CC3)ncn2)c1` is -7.64%; for `O=C(N1CCOCC1)N1CC[C@@](O)(c2ccccc2)[C@H]2CCCC[C@@H]21` it is -1.11%; for `Cc1cc(C)n(CC(C)NCc2nncn2C2CCCCC2)n1` (stereo not drawn) it is -3.26%. For `CCC(=O)c1ccc(OCC(=O)NC(C)c2nnn[nH]2)cc1` (stereo not drawn) the value was -1.62%; for `CN(CCN1CCCCCC1)C(=O)c1c(O)cccc1O`, -7.08%; for `O=C(c1ccc(C2CCCO2)s1)N1CCOCC1` (stereo not drawn), 10.3%. Turning to `Cc1cc(C(=O)N2CCCC(C)C2)ccc1NCC(=O)N1CCOCC1` (stereo not drawn), the cytotoxicity at 10 µM was -0.153%. The figure for `CCCc1nnc(NC(=O)NC(C)Cn2cccn2)s1` (stereo not drawn) is -4.05%; for `COC(=O)c1ccc(N2CCN(CC(=O)NC(N)=O)C(C)C2)cc1` (stereo not drawn) it is -4.54%; for `Cc1cnn(CC(=O)NCC2CCN(c3cc(Cl)ccc3C)C2)c1` (stereo not drawn) it is -3.92%. The figure for `Cc1ccc(OCc2nc(CNCC3CN(C)CCO3)cs2)cc1` (stereo not drawn) is -23.5%; for `Cc1cc(C)n(CC2CN(Cc3nc(C)c(C)o3)CCO2)n1` (stereo not drawn) it is 4.17%; for `O=C(CCN1CCc2c(ncn2C2CC2)C1)NC1CCCC1` it is -10.1%. Turning to `Cc1ccc(C(CNC(=O)Nc2cn[nH]c2)N2CCOCC2)o1` (stereo not drawn), the cytotoxicity at 10 µM was -24.8%. As for `COc1ccnc(N2CCN(C(=O)Cc3ccsc3)CC2)n1`, the cytotoxicity at 10 µM was -3%. In the case of `COc1c(CNCC(O)c2cccc(F)c2)c(C)nn1C` (stereo not drawn), the cytotoxicity at 10 µM is -6.41%. On to `Cc1ccc2cccc(C(=O)N3CCN(c4cccnn4)CC3)c2n1`, for which the cytotoxicity at 10 µM stood at 1.91%.

As for `Cc1ccc(CN(C)Cc2nc3c(cnn3C)c(=O)[nH]2)o1`, the cytotoxicity at 10 µM was -0.972%. As to `O=C1CCC2(CCC(NC3CCOCC3)CC2)N1Cc1ccccc1` (stereo not drawn), the cytotoxicity at 10 µM was -0.0368%. The figure for `c1cnc(N2CCOCC3(CN(Cc4ccsc4)CCO3)C2)nc1` (stereo not drawn) is 5.83%; for `O=C(CC1CC1)N1CCN(Cc2ccncc2)c2ncccc2C1` it is 10%. As to `CCOCC1CN(C(=O)Cc2ccccn2)Cc2cnn(C)c21` (stereo not drawn), the cytotoxicity at 10 µM was found to be 6.9%. As for `CC(C)(CNCc1ccc(OCc2cscn2)cc1)C(N)=O`, the cytotoxicity at 10 µM is -137%. Take `CCOCC1CN(C(=O)c2ccncc2)Cc2nn(C)cc21` (stereo not drawn): the cytotoxicity at 10 µM is -5.82%.

As for `c1c(CN2CCCCC2)nc2n1CCNC2`, the cytotoxicity at 10 µM amounted to 3.91%. Turning to `O=C1CCC2(CCC(NC(=O)NCc3ccccc3)CC2)N1` (stereo not drawn), the cytotoxicity at 10 µM is -0.0957%. For `O=C(c1cccnc1)N1C[C@H]2CC[C@@H](C1)N(Cc1cccc(Cl)c1F)C2` the value was -9.24%.
